Here are results for 95 compounds from ChEMBL document CHEMBL4513216, “Probing the Open Global Health Chemical Diversity Library for Multistage-Active Starting Points for Next-Generation Antimalarials” (ACS Infect Dis, 2020).

A short description of the data set: Toxicity liver stage against HepG2, at 10uM. In kind it is cell-based. On the set-up: test concentration 10 uM, cell line HepG2-A16-CD81EGFP. The settings on record: human, HepG2-A16-CD81EGFP cells; read-out: INHIBITION
The method in brief: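 Uninfected HepG2-A16-CD81EGFP cells, 3 × 10^3 per well, 1536-well, plated on prespotted compound at 10 μM final, parasite-free screening media added to match infected plates; puromycin 10 μM positive, DMSO 0.5% negative; run in parallel with 48 h PbLuc assay at 37 °C, 5% CO2; viability by CellTiter-Glo luminescence, normalized to controls.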
On to `O=C(c1cc(-c2cccs2)nc2ccccc12)N1CCN(CCO)CC1`, for which the cytotoxicity at 10 µM was -53.2%.
Under `Cc1csc(C(=O)NCCN2CCC(c3cccs3)CC2)c1` stands 2.03%.
Under `COc1ncc(NS(=O)(=O)c2ccc(OC)c(C)c2)c(OC)n1` stands 34.8%; under `O=C(c1ccco1)N1CC[C@@H]2O[C@@H](COCC3CCOCC3)CC[C@@H]21`, 1.95%.
As for `CCn1ncc2c1C(COC)CN(Cc1cnn(C)c1)C2` (stereo not given), the cytotoxicity at 10 µM came to 1.49%.
Regarding `CO[C@H]1CN(Cc2ccccc2F)[C@@H]2CCCO[C@H]12`, the cytotoxicity at 10 µM is -0.0925%.
Under `Cn1cc(CN2CC[C@]3(C[C@H](OCc4ccccn4)CO3)C2)cn1` stands -1.08%.
For `CSC1=Nc2c(cnn2-c2ccc(C)cc2)C2=NCCCN12` the value was 10.3%.
Under `O=C(Cn1nc2c(cc1=O)CCCC2)NC(C(=O)O)c1ccccc1` (stereo not given) stands 5.7%.
For `Cc1nn(C)cc1CN(C)C(=O)c1ccncc1`, the cytotoxicity at 10 µM is -5.51%.
Regarding `Cc1c2nnn(CC(=O)N(C)C)c(=O)c2nn1C`, the cytotoxicity at 10 µM is -4.26%.
Under `COc1cc(C(=O)NCC2(N(C)C)CCN(C)CC2)c2ccccc2n1` stands -0.356%.
For the compound `Cc1csc(Nc2cc(C3CN(c4ccncn4)C3)nc(C)n2)n1`, the cytotoxicity at 10 µM amounted to 11.6%.
For `Cc1nc(C2CN(Cc3scnc3C)CCO2)cc(N(C)C)n1` (stereo not given) the value was -12.3%; for `CC(C)Oc1ccc(CN2CCC(c3n[nH]c4ncccc34)CC2)cc1`, -21.4%.
Under `Cc1cc(C)nc(N2CCCC(c3cccc(-n4ccnc4)n3)C2)n1` (stereo not given) stands -0.252%.
On to `Nc1cc(CCC2CN(Cc3ccc4c(c3)OCCO4)CCO2)ccn1` (stereo not given), for which the cytotoxicity at 10 µM is 15.8%.
Under `Cc1cc(C)c(CN2CCCC23Cc2ccccc2CNC3=O)c(C)c1` (stereo not given) stands 10.8%; under `Cc1ccc(CN2CCS(=O)(=O)C(C)(C)C2)cc1C`, 1.05%; under `CC(C)OCc1ccccc1CNC(=O)C(C)(C)C`, -8.11%.
Under `CSCCC(=O)N1CCN(CC(C)O)CC1` (stereo not given) stands -5.64%.
Regarding `NC(=O)c1cncc(N2CCN(Cc3ccc(F)cc3Cl)CC2)n1`, the cytotoxicity at 10 µM is 11.8%.
For `CC(NC(=O)NC1CCN(Cc2ccncc2)CC1)c1ccccc1F` (stereo not given) the value was -17.8%; for `O=C(CCc1nc(-c2ccsc2)no1)NCC1CCN(C2CC2)C1` (stereo not given), 3.23%; for `CC(CNC(=O)c1cnccn1)Oc1ccc(F)cc1` (stereo not given), -2.55%.
Under `O=C(c1ccc(F)cc1Cl)N1CCn2c(nnc2C(F)(F)F)C1` stands -6.7%; under `CCc1cnc(CN(C)C(=O)NC2CCN(C)C2=O)s1` (stereo not given), -0.786%; under `CC(NC(=O)N(C)Cc1cccc(OC(F)F)c1)c1nncn1C` (stereo not given), -2.69%.
For `Cc1ccc(C(=O)Nc2cc(C(N)=O)ccc2N2CCCCC2)cc1F` the value was 2.13%.
Take `CC(C)NC(=O)CCN1CCC(C(=O)c2cc(F)ccc2F)CC1`: the cytotoxicity at 10 µM is -25%.
Under `COc1cccc(CN(C)CC2=Nc3ccccc3S(=O)(=O)N2)c1` stands 36.4%; under `COCc1ccccc1CNC(=O)CN1CCC2(CCOC2)C1` (stereo not given), -61%.
Under `COc1ccc(C(C)Nc2cnn(C)c(=O)c2Cl)cc1OC` (stereo not given) stands 18.7%.
Under `COCCS(=O)(=O)NC(C)c1ccc(-n2nc(C)cc2C)cc1` (stereo not given) stands 1.91%; under `O=S(=O)(Cc1ccc(F)cc1)NCc1nnc2n1CCC2`, 3.82%; under `CC(=O)N1CCC(NS(=O)(=O)c2cccnc2)CC1`, -2.73%.
Turning to `N#Cc1ccc(NC2CCN(c3ncccn3)CC2)cc1C(F)(F)F`, the cytotoxicity at 10 µM stood at 27.5%.
Under `COCCNC(=O)C[C@@H]1COC[C@H]2CN(C(=O)C3CCOCC3)C[C@@H]12` stands -94.8%; under `COc1cc(N2CCN(CC3CC3)c3nc(C)ccc3C2)ncn1`, -101%; under `Cn1cc(C2COC3(CCN(C(=O)c4ccsc4)CC3)C2)cn1` (stereo not given), -67%.
Under `Cc1cc(C(=O)N2CC[C@@]3(C[C@@H](NS(C)(=O)=O)CCO3)C2)no1` stands -61.1%; under `CO[C@H]1CCN(Cc2nccs2)C[C@@H]1Cc1ccccc1`, -71.9%; under `CCO[C@@H]1CCN(C(=O)c2ccnnc2)[C@@H]1Cc1cnn(C)c1`, -62.8%.
Under `CCCn1c(C)c(CC(=O)NCCC(N)=O)c2c1CC(C)(C)CC2=O` stands 9.36%.
As for `O=C1NC2(CCN(Cc3ccccc3Cl)CC2)CC1c1ccccc1` (stereo not given), the cytotoxicity at 10 µM is -49.2%.
For `CC(C)c1cc(C(=O)NCC2CCCN(c3ncccn3)C2)n(C)n1` (stereo not given) the value was 17.2%; for `CN(C)c1nc2c(c(N(C)Cc3n[nH]c4c3CCCC4)n1)CCNCC2`, 3.2%.
Under `CCO[C@H]1C[C@@H](O)C12CCN(C1CCN(c3ccccc3C)CC1)CC2` stands 9.9%; under `CCc1c(C)nc(N)nc1NCCSCc1[nH]cnc1C`, 4.5%; under `CCC(Nc1nc(C)nc2onc(C)c12)c1nc(C)c(C)s1` (stereo not given), 37.2%.
For `COCCC1(C(=O)O)CCCN(C(=O)c2cc(C)oc2C)C1` (stereo not given) the value was -5.89%; for `CCc1c(C)nc(N)nc1N1CCCC(c2nc(CCOC)no2)C1` (stereo not given), 31.5%.
On to `COc1ccc(C(=O)C2CCCN(Cc3cc(C)n[nH]3)C2)c(OC)c1` (stereo not given), for which the cytotoxicity at 10 µM is -6.77%.
With `CSCCc1c(-c2ccccc2)ncn1CC(C)(C)N1CCOCC1`, the cytotoxicity at 10 µM was -47.4%.
For `Cc1ccsc1CN(C)Cc1ncccc1C(=O)O` the value was -2.55%; for `O=C(c1cnc2c(c1)CCC2)N1CCCC(CO)(CC2CC2)C1` (stereo not given), -42.1%.
Turning to `O=C1N(Cc2ccc(F)c(F)c2)CCCC1(O)CNCC1CCCCC1` (stereo not given), the cytotoxicity at 10 µM came out at 10.5%.
On to `O=C(NCCN1CCc2ccccc21)c1cc(-c2ccc(O)cc2)n[nH]1`, for which the cytotoxicity at 10 µM is 1.91%.
For `COc1cccc(CCC2CCCN(C(=O)c3ccc(OC)o3)C2)c1` (stereo not given) the value was 9.9%.
Under `CC(C)(CNc1cccc(Cl)c1)NC(=O)C1CCCN(CC(N)=O)C1` (stereo not given) stands -1.46%; under `CC(C)N1CCCC2(CCN(Cc3noc(C4CCCC4)n3)C2)C1=O` (stereo not given), 2.24%.
For `Cc1ccc(Oc2ncccc2CNS(=O)(=O)N2CCOCC2)cn1` the value was 9.83%.
On to `O=C1N(Cc2cccc(F)c2F)CCCC1(O)CNCC1CCCCC1` (stereo not given), for which the cytotoxicity at 10 µM is -1.29%.
Under `CNC(=O)c1cn2cc(-c3ccc(F)cc3)n(CC=C(C)C)c(=O)c2n1` stands -52.2%.
For `Cc1nn(C)c(C)c1-c1ccnc(N(C)Cc2nc(C(C)C)no2)n1` the value was 20.6%; for `CC(CN1CCC2(CC1)N=C(c1cccnc1)NC2=O)c1ccccc1` (stereo not given), 4.5%; for `CCc1ccccc1OCCN(C)C(=O)CCN1CCCCO1`, -57.1%.
Under `CCc1cc(N2CCC3(CCCNC3=O)C2)nc(N2CCOCC2)n1` (stereo not given) stands -0.28%.
As to `Cc1cc(=O)n(CC(=O)NC2CCCCC2)c2ccccc12`, the cytotoxicity at 10 µM was determined as 0.126%.
Under `Cc1c(C(=O)N2CCC(N3CCCCC3)CC2)n(C)c2ccc(Cl)cc12` stands -63.8%; under `COCCN1CCCC2(CCN(c3ncnc(C)c3C)C2)C1=O` (stereo not given), 33.4%; under `COc1cc(CN2CCCC2)ccc1Oc1ccc2c(c1)CC(CN)O2` (stereo not given), -7.79%.
For `CC(=O)c1ccc(N2CCCC(CO)(CCOc3ccccc3)C2)nc1` (stereo not given) the value was 3.15%; for `Cn1c(CN2CCCC2)nnc1C1CCCN(C(=O)C2CCOCC2)C1` (stereo not given), -17%; for `Cc1ccsc1-c1nnc(C2CCN(Cc3ccc(F)cc3)CC2)o1`, 4.58%.
Take `O=C(O)CC(NC(=O)c1ccccc1OC(F)F)c1cccs1` (stereo not given): the cytotoxicity at 10 µM is -10.8%.
For `CCOCCCn1c(NC(=O)c2scnc2C)nc2ccccc21` the value was 5.9%; for `Cc1nccn1CC1CCCN1CCCc1nc(-c2cccs2)no1` (stereo not given), -1.84%.
Under `Cc1nc(CN(C)C2CCN(Cc3ccc4ccccc4n3)C2)no1` (stereo not given) stands -2.23%; under `CCOc1ccc(N(CC(=O)c2ccccc2)C2=NCCCCC2)cc1`, -2.02%.
`Clc1ccc(C2(CNC3=NCCN3)CCCC2)cc1`: the cytotoxicity at 10 µM was determined as 14.4%.
Under `Cc1ccc(CN(CCCn2ccnc2)Cc2c[nH]nc2C(C)(C)C)s1` stands -3.91%; under `CCOC(=O)c1ccccc1NC(=O)CN(C)Cc1ccccc1Cl`, -5.65%.
For `COCCC(=O)N1CC2(CCN(Cc3ccccc3Cl)CC2)C1` the value was -73.1%; for `CN(C)CCN1CCCC12CCN(Cc1nccn1C)CC2`, -99.1%.
Under `CCCN1CCC2(C1)c1ccccc1S(=O)(=O)N2Cc1ccccc1` (stereo not given) stands 16.7%.
As for `CN(C)C(=O)CN1CCC2(COCc3cnc(-c4cccnc4)nc32)C1` (stereo not given), the cytotoxicity at 10 µM was -115%.
For `Fc1cccc(CNCC2OCCc3cn(CC4CCOCC4)nc32)c1` (stereo not given) the value was -77.1%; for `Cc1ccc(CN2CC[C@@H]3[C@H]2CCC(=O)N3Cc2ccncc2)s1`, -65.6%; for `COc1cc(N2C[C@@H]3COC[C@]3(COCc3ccccn3)C2)ncn1`, -73.2%.
Under `Fc1ccc(CN2C[C@@H]3OCCN(CC4CCCO4)[C@@H]3C2)cc1` (stereo not given in full) stands -86.3%.
Under `OC1(Cn2ccc3ncccc32)CCN(Cc2ccccc2F)CC1` stands -5.33%; under `O=C(c1ccc(F)c(Cl)c1)N1C[C@H]2CC[C@@H](C1)N(Cc1ccccc1)C2`, -8.28%; under `CCNc1c(NC(=O)NCCOC)c(=O)oc2ccccc12`, -2.89%.
For the compound `CC1(C)[C@@H]2CC=C(CN3CCCn4nc(C(=O)NCCO)cc4C3)[C@H]1C2`, the cytotoxicity at 10 µM is -40.3%.
